Most compounds without a hit are left out; they make up all but 2.9% or so of the library.
SENP8 block-1 – inhibitors of human SENP8 protease. purified SENP8, Z-RLRGG-aminoluciferin cleavage, luminescence. inhibition, % at 10 µM. 330,000 compounds, 1.2% hits. AID 2540; in the data active = inhibition above about 50%
Target sequence (Q96LD8 whole entry, looked up): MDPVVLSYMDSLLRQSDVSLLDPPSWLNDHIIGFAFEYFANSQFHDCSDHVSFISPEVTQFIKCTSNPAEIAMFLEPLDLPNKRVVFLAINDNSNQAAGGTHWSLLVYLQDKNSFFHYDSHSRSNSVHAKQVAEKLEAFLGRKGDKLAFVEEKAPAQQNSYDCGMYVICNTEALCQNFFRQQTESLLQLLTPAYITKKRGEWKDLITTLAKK
SENP6 block – inhibitors of human SENP6 protease; inhibition, % at 10 µM; AID 2599; Recombinant SENP6 catalytic domain, aminoluciferin luminescence; 330,000 compounds, 1.8% hits;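 active = inhibition above about 50% at the single tested dose, limit read from the data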;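 note: plate controls were DMSO wells with enzyme for no effect and DMSO wells lacking enzyme for full effect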
SENP7 inh – SENP7 protease inhibition. recombinant SENP7, Z-RLRGG-aminoluciferin luminescence, 40 min. 330,000 compounds, 1.5% hits. Q9BQF6. inhibition, % at 5 µM. AID 434973;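 active = inhibition above about 50% at the single test dose, limit read from the data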;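 note: plate controls were DMSO with enzyme for no effect and no enzyme buffer wells for full effect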
Target sequence (Q9BQF6 706-1050 limits assumed): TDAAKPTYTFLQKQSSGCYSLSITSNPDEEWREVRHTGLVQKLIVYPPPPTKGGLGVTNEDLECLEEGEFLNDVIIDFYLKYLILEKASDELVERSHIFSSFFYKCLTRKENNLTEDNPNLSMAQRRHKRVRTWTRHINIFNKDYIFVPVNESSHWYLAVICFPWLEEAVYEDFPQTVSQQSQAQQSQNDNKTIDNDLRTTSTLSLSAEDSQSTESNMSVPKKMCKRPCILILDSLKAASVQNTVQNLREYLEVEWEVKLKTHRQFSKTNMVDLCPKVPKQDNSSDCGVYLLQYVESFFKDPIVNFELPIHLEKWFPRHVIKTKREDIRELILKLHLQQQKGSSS
SENP1 FRET inh – inhibitors of human SENP1 SUMO protease catalytic domain; 360,000 compounds, 0.21% hits; Q9P0U3; recombinant SENP1 catalytic domain, CyPet-SUMO1-YPet FRET cleavage; inhibition, % at 10 µM;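 active = inhibition at least 30% at 10 µM, raw YFP signal under a set limit, fluorescence ratio 0.5 to 1.5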;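 note: 0% = enzyme with DMSO and 100% = no enzyme wells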
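Assay system: hSENP1 catalytic domain, recombinant. Amount: SENP1 enzyme, 20 pM final. Schedule: 50 min reaction, RT, dark. Technique: FRET, CFP and YFP emission. Control set: no-enzyme wells low, DMSO-plus-enzyme wells high control.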
SENP8 block-2 – blocks human SENP8 cleavage of Nedd8 substrate; AID 602440; inhibition, % at 20 µM; recombinant SENP8, Nedd8 substrate fluorescence; 360,000 compounds, 0.64% hits; in the data active = inhibition mostly above about 40%, no sharp cut-off; inactive = mostly below about 27%
Apaf1 inhib – inhibitors of human Apaf-1 apoptosome; O14727; reconstituted apoptosome caspase-3 activity, DEVD-Rh110 fluorescence; inhibition, % at 20 µM; 330,000 compounds, 0.71% hits; AID 489030; active = inhibition of at least 40% at 20 µM;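 note: plate controls were DMSO wells for no effect and DEVD-CHO caspase inhibitor wells for full effect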
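Material: reconstituted apoptosome with Apaf-1, cytochrome c, caspase-9, procaspase-3, dATP. Technique: Rh110 fluorescence intensity. Buffer or medium: pH 7.5 Hepes buffer with CHAPS, BSA, DTT. Times: 30 min plus 50 min, RT.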
The depositor's hits bear a star.

What do the screens show for `Cc1ccc(Cc2c(-c3ccc(C)cc3)nc3c(C)cc(Br)cn23)cc1`?
SENP1 FRET inh: 10; SENP8 block-2: 4

Results for O=C(Nc1cccc(-c2cccc(Cl)c2)c1)C1CCN(Cc2nccs2)CC1 ?
SENP1 FRET inh: 1; SENP8 block-2: 15

How did O=C(Cn1cc(SCc2ccccc2Cl)c2ccccc21)N1CCOCC1 do in these assays?
SENP8 block-1: 43; SENP6 block: 75*; SENP7 inh: 40; SENP1 FRET inh: 0; SENP8 block-2: 11; Apaf1 inhib: 6

Results for O=C1c2ccccc2-c2onc3ccc(Oc4ccccc4)c1c23 ?
SENP8 block-1: 20; SENP6 block: 38; SENP7 inh: 7; SENP1 FRET inh: 77; SENP8 block-2: 29; Apaf1 inhib: 22

Results for Cc1nn(-c2ccccc2)c(C)c1/C=N/NC(=O)CSc1nnc(SCc2ccccc2Cl)s1 ?
SENP8 block-1: 61*; SENP6 block: 71*; SENP7 inh: 27; SENP1 FRET inh: 1; SENP8 block-2: 5; Apaf1 inhib: 7

Results for CCCCN1C(=O)C(CC(=O)NC2CCCC2)CC(C(=O)N2CCCCCC2)=C1C (centres undefined) ?
SENP1 FRET inh: 1; SENP8 block-2: 11

What do the screens show for `COc1ccc2c(c1)O/C(=C\c1sccc1C)C2=O`?
SENP8 block-1: 50; SENP6 block: 79*; SENP7 inh: 71*; SENP1 FRET inh: -132; SENP8 block-2: -86; Apaf1 inhib: 12

What do the screens show for `Nc1[nH]n(-c2ccccc2)c(=O)c1N=Nc1ccc2ncsc2c1`?
SENP8 block-1: -1; SENP6 block: 11; SENP7 inh: -6; SENP1 FRET inh: 5; SENP8 block-2: 56*; Apaf1 inhib: 14

Results for CCCN1C(=O)/C(=C/c2nc3ccccc3c(=O)[nH]2)c2ccccc21 ?
SENP8 block-1: -4; SENP6 block: 13; SENP7 inh: 5; SENP1 FRET inh: 2; SENP8 block-2: 6; Apaf1 inhib: 19

Results for N#C/C(=N\Nc1cccc(C(F)(F)F)c1)C(=O)c1ccsc1 ?
SENP8 block-1: 64*; SENP6 block: 88*; SENP7 inh: -1; SENP1 FRET inh: 2; SENP8 block-2: 36; Apaf1 inhib: 9

Results for Cc1ccc(-n2nc3ccc(N)cc3n2)cc1 ?
SENP8 block-1: 80*; SENP6 block: 89*; SENP7 inh: 34; SENP1 FRET inh: -19; SENP8 block-2: -496; Apaf1 inhib: 82*

What do the screens show for `CC1=C(C(=O)Nc2cc(C(=O)N3CCN(c4ccc(Cl)cc4)CC3)ccc2C)SCCO1`?
SENP1 FRET inh: -2; SENP8 block-2: 1

What do the screens show for `Oc1c(N=Nc2ccccn2)ccc2ccccc12`?
SENP8 block-1: 96*; SENP6 block: 94*; SENP7 inh: 43; SENP1 FRET inh: 14; SENP8 block-2: 21; Apaf1 inhib: 37

What do the screens show for `CCNC(=S)N/N=C/c1ccc(C(=O)O)cc1`?
SENP8 block-1: 13; SENP6 block: 16; SENP7 inh: 44; SENP1 FRET inh: 1; SENP8 block-2: 9; Apaf1 inhib: 10

What do the screens show for `Cc1cccc(S(=O)(=O)N[C@@H]2CC[C@@H](CCNS(=O)(=O)c3ccccc3F)O[C@@H]2CO)c1`?
SENP1 FRET inh: 1; SENP8 block-2: 4

Results for CC1=CN2C(=N)/C(=C/c3ccc([N+](=O)[O-])o3)C(=O)N=C2S1 ?
SENP1 FRET inh: 16; SENP8 block-2: 18

How did O=C1C(Cl)=C(NCCCO)C(=O)c2ccccc21 do in these assays?
SENP8 block-1: 28; SENP6 block: 41; SENP7 inh: 41; SENP1 FRET inh: 0; SENP8 block-2: 83*; Apaf1 inhib: 45*

How did COc1cc(OC)c2c(-c3ccccc3)cc(=O)oc2c1C(CCN1CCCC1)c1ccc2c(c1)OCO2 (centres undefined) do in these assays?
SENP8 block-1: -2; SENP6 block: -6; SENP7 inh: -4; SENP1 FRET inh: -2; SENP8 block-2: -53; Apaf1 inhib: 49*

Results for O=C(Nc1nnc(-c2cccs2)o1)c1cccc(Oc2ccccc2)c1 ?
SENP8 block-1: 12; SENP6 block: 18; SENP7 inh: 2; SENP1 FRET inh: 4; SENP8 block-2: 1; Apaf1 inhib: 8

How did O=[N+]([O-])c1ccc(/C=N/n2c(CO)nc3ccccc32)s1 do in these assays?
SENP8 block-1: 5; SENP6 block: 27; SENP7 inh: 28; SENP1 FRET inh: 58; SENP8 block-2: 53*; Apaf1 inhib: -4

Results for COc1cccc(NC(=O)c2cc3cccc(OC)c3o/c2=N\O)c1 ?
SENP8 block-1: 8; SENP6 block: -20; SENP7 inh: 82*; Apaf1 inhib: -3

What do the screens show for `COc1ccc2c(n1)Sc1nc3ccccc3nc1N2`?
SENP1 FRET inh: -22; SENP8 block-2: 11

What do the screens show for `CN1CCN(c2ccc(NC(=O)c3ccc(Br)o3)cc2)CC1`?
SENP8 block-1: 33; SENP6 block: 57*; SENP7 inh: 47; SENP1 FRET inh: -2; SENP8 block-2: 5; Apaf1 inhib: -3

Results for O=C(CSc1nnc(SCc2ccc(Cl)cc2)s1)N/N=C/c1ccc(C(=O)O)cc1 ?
SENP8 block-1: 65*; SENP6 block: 85*; SENP7 inh: 37; SENP1 FRET inh: 0; SENP8 block-2: 13; Apaf1 inhib: -12

How did CCN(CC)CCNc1ccc(C)c2sc3ccc(O)cc3c(=O)c12 do in these assays?
SENP1 FRET inh: 39*; SENP8 block-2: 30

How did CCCc1nc2ccc(Cl)cn2c1Cc1ccc(C)cc1 do in these assays?
SENP1 FRET inh: -11; SENP8 block-2: -50

Results for COc1ccc(-c2ccc(C(=O)NCc3ccc(C(F)(F)F)cc3)c3occc23)c(C)c1 ?
SENP1 FRET inh: 1; SENP8 block-2: -339

How did CCOC(=O)C1(C)C=C(Nc2ccc(OC)cc2)C(=O)N1c1ccc(OC)cc1 (centres undefined) do in these assays?
SENP8 block-1: 0; SENP6 block: -7; SENP7 inh: -3; SENP1 FRET inh: -1; SENP8 block-2: -324; Apaf1 inhib: 3
